According to ChEMBL document CHEMBL3593158, “Dirchromones: Cytotoxic Organic Sulfur Compounds Isolated from Dirca palustris” (J Nat Prod, 2015):
≈ marks a conversion by molar mass, not a printed value. Calls of active or inactive are those of the source. No cut-off for these calls is given here.

Experiments:
Staphylococcus aureus = test: Antibacterial activity against Staphylococcus aureus ATCC 25923 incubated for 24 hrs by microdilution method; type: functional
Outline: (§1)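 Modified microdilution in nutrient broth with exponentially growing bacteria per well: E. coli at 5 × 10^3, S. aureus at 3.5 × 10^4. Increasing compound concentrations were dissolved in DMSO and diluted in broth (final DMSO 0.1% v/v). Plates incubated 24 h at 37 °C.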

A549 [1] = test: Cytotoxicity against human A549 cells assessed as inhibition of cell growth incubated for 48 hrs by Hoechst assay; type: functional, cell-based; conditions: A549, 48 h
Outline: (§2)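 Cells from ATCC, grown in MEM with Earle's salts, 10% fetal calf serum, vitamins, sodium pyruvate, nonessential amino acids and penicillin/streptomycin at 37 °C in humidified 5% CO2. 5 × 10^3 exponentially growing cells per well adhered for 16 h, then were exposed 48 h to increasing concentrations in medium (final DMSO 0.5% v/v). Hoechst staining read-out; IC50 is the concentration inhibiting growth by 50%.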

[2] = Cytotoxicity against human DLD1 cells assessed as inhibition of cell growth incubated for 48 hrs by Hoechst assay; type: functional, cell-based; conditions: DLD-1, 48 h; outline: as §2
[3] = Cytotoxicity against human WS1 cells assessed as inhibition of cell growth incubated for 48 hrs by Hoechst assay; type: cell-based; conditions: WS1, 48 h; outline: as §2
Escherichia coli = test: Antibacterial activity against Escherichia coli ATCC 25922 incubated for 24 hrs by microdilution method; type: functional, organism-based; outline: as §1
Candida albicans = test: Antifungal activity against Candida albicans incubated for 24 hrs by microdilution method; type: functional, organism-based
Outline: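 Yeast tested by modified microdilution at 2 × 10^3 C. albicans per well in Sabouraud dextrose. Compounds were dissolved in DMSO, diluted in Sabouraud dextrose and added at increasing concentrations (final DMSO 0.1% v/v). Plates incubated 24 h at 37 °C.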

A549 [4] = test: Selectivity index, ratio of IC50 for human A549 cells to IC50 for human DLD1 cells; type: functional
DLD-1 = test: Selectivity index, ratio of IC50 for human WS1 cells to IC50 for human DLD1 cells; type: functional

Compound | MIC90 (Staphylococcus aureus; ATCC 25923, 24 h) [µg/mL] | IC50 (A549 [1]) [µM] | IC50 [2] [µM] | IC50 [3] [µM] | Activity (Escherichia coli) | Activity (Candida albicans) | Ratio IC50 (A549 [4]) | Ratio IC50 (DLD-1) | MIC90 (Staphylococcus aureus) [µg/mL]
COc1cc2oc(/C=C/[S+](C)[O-])cc(=O)c2cc1O (stereo not drawn) | 14 (≈ 49.9 µM) | > 10 | > 10 | > 10 | inactive | inactive |  |  | 
COc1ccc2c(=O)cc(/C=C/[S+](C)[O-])oc2c1O (stereo not drawn) | 14 (≈ 49.9 µM) | > 10 | > 10 | > 10 | inactive | inactive |  |  | 
COc1ccc2oc(/C=C/[S+](C)[O-])cc(=O)c2c1 (stereo not drawn) | 4.1 (≈ 15.5 µM) | 9 | 1.1 | 6 | inactive | inactive | 8.2 | 5 | 
C[S+]([O-])/C=C/c1cc(=O)c2ccccc2o1 (stereo not drawn) | 3.7 (≈ 15.8 µM) | 10 | 1 | 9 | inactive | inactive | 10 | 9 | 
COc1cc([C@@H]2c3cc4c(cc3[C@@H](O[C@@H]3O[C@@H]5CO[C@@H](C)O[C@H]5[C@H](O)[C@H]3O)[C@H]3COC(=O)[C@H]23)OCO4)cc(OC)c1O [ETOPOSIDE] |  | 0.48 | 3.3 | > 10 |  |  |  |  | 
COc1ccc2c(=O)cc(/C=C/[S+](C)[O-])oc2c1OC (stereo not drawn) | 18.4 (≈ 62.5 µM) | > 10 | 3.3 | > 10 | inactive | inactive |  |  | 
COc1ccc2c(=O)cc(/C=C/[S+](C)[O-])oc2c1 (stereo not drawn) | 8.3 (≈ 31.4 µM) | 10.5 | 1.8 | 9 | inactive | inactive | 5.8 | 5 | 
C[S+]([O-])/C=C/c1cc(=O)c2cc(O)ccc2o1 (stereo not drawn) | 7.8 (≈ 31.2 µM) | > 10 | > 10 | > 10 | inactive | inactive |  |  | 
GENTAMICIN |  |  |  |  |  |  |  |  | 0.04
COc1cc2oc(/C=C/[S+](C)[O-])cc(=O)c2cc1OC (stereo not drawn) | 18.4 (≈ 62.5 µM) | > 10 | 4.2 | > 10 | inactive | inactive |  |  | 
